# Sampled rows, rich in hits. Any-hit rate of the full collection: about 1.8%.
# MT1-MMP act inh – blocks activation of human MT1-MMP; HT1080 RFP-PRO-GFP cells, GFP/RFP ratio fluorescence, overnight; percent of plate control window, DMSO zero; GFP/RFP ratio change, % at 20 µM; AID 651647; P50281; actives 0.061% (n = 360,000);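 active means GFP/RFP ratio change of at least 30% with cell ATP level not reduced by more than half and red fluorescence within 50% of control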
#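 Material: RFP-PRO-GFP reporter HT1080 cells. Dosing: single-point 20 µM compound, 1% DMSO. Controls: DMSO and RFP-L50D-GFP cell wells. Timing: cells overnight before dosing, compound overnight, 37 °C, 5% CO2. Measure: GFP/RFP fluorescence ratio.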
# MLLE-PAM2 inh – inhibitors of microRNA-mediated deadenylation, human PABP1 MLLE binding; P11940; GST-MLLE / FITC-PAM2 fluorescence polarization; inhibition, % at 20 µM; actives 0.36% (n = 360,000); AID 588489; in the data active means inhibition above about 35%, passing the limit was not always enough;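 further: plate controls were DMSO wells with GST-MLLE for no effect and wells lacking GST-MLLE protein for full effect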
# SKN-1 block – C. elegans SKN-1 inhibition. C. elegans VP596 Pgst-4::GFP/RFP ratio, acrylamide-induced, 24 h. inhibition, % at 21.8 µM. actives 0.49% (n = 360,000). AID 624304;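 active means interference check ratio from 0.5 to 1.5 plus GFP to RFP signal ratio inhibition reaching or exceeding a fixed threshold, cut at about 30% in these data, passing the limit was not always enough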
# eIF4H FP inh – inhibitors of RNA binding by human eIF4H. Q15056. actives 0.94% (n = 290,000). inhibition, % at 35 µM. eIF4H fluorescence polarization binding assay. AID 2012;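 further: calls also rest on retests at 20 µM and on dose response follow-up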
# PABP polyA inh – PABP-poly(A) binding inhibition. actives 1% (n = 290,000). calls only at 35 µM. P11940. PABP-poly(A) RNA binding, fluorescence polarization;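 further: calls also rest on retests at 20 µM and on dose response follow-up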
# Starred values were filed as active, the others as inactive; i = inactive; ? = inconclusive; nt = not tested or not shown; + = active, no number; ! = not confirmed by another sample. Unless noted, how the calls were made is not given here.
SMILES,MT1-MMP act inh,MLLE-PAM2 inh,SKN-1 block,eIF4H FP inh,PABP polyA inh
COc1ccc(C2C=C(c3ccc(C)cc3)Nc3ncnn32)cc1 (stereo unspecified),-15,41*,-5,1,i
CCn1c(O)c(N=NC(=O)CNc2cccc(C)c2)c2ccccc21,2,5,2,-6,i
Cc1cc(Nc2ccc(Cl)cc2)nc(N)n1,3,10,-12,6,i
CC1CCCCC12NC(=O)N(CC(=O)NCc1ccco1)C2=O (stereo unspecified),-1,0,-4,nt,nt
COC(=O)c1ccc(CSc2nc(N)cc(N)n2)cc1,4,-4,14,-2,i
c1ccc(C2(Cn3ccc4ccccc43)OCCO2)cc1,-6,38,44*,16,i
Cc1c(NC(=S)NC(=O)c2ccc(-c3ccc(Cl)cc3)o2)cccc1C(=O)O,4,5,9,-4,i
N#C/C(=C/c1ccc(N2CCCCC2)o1)C(=O)Nc1ccc(Cl)cc1,-226,-112,35,127*,i
COc1ccc(Br)cc1CNC(=O)C1CCN(c2nnc(N3CCCC3=O)s2)CC1,1,15,-10,-6,i
CC(=O)N1CCc2cc(N=NC3=C(O)CC(C)(C)CC3=O)ccc21,-1,-95,19,101*,+
O=C(NCCc1cn[nH]c1)c1ccc2oc(CCc3ccccc3)nc2c1,-1,2,-5,nt,nt
O=[n+]1c2c(n([O-])c3cc(Br)ccc31)CCCC2,3,-2,11,-1,i
CCN(C(=O)CN1CCC(C(=O)OC)CC1)c1c(N)n(Cc2ccccc2)c(=O)[nH]c1=O,-2,0,11,nt,nt
C=CCn1c(COc2ccc(CC)cc2)nnc1SC/C(O)=C(\C#N)c1nc2ccccc2[nH]1,-16,-91,12,66*,+
COc1ccc(CCC(=O)Nc2ccc(C)c(S(=O)(=O)N(C)C)c2)cc1OC,-8,2,8,5,i
Cc1ccccc1Cn1ccc(NC(=O)c2nn3cccnc3c2Cl)n1,5,-118,-1,9,i
CCc1cccc(CC)c1NC(=O)CSc1nnc(CCC(=O)O)c(=O)[nH]1,1,39*,-3,-10,i
CC(=O)Nc1cccc(NC(=O)CSc2ncc(C(=O)Nc3ccc(F)cc3)c(=O)n2C)c1,0,11,5,nt,nt
NC(=O)c1nnn(-c2ccc([N+](=O)[O-])cc2)c1-c1ccccc1,-7,6,-19,2,i
O=C(c1ccco1)N(CCO)Cc1cc2cc3c(cc2[nH]c1=O)OCO3,-2,-5,10,-4,i
CC1=NC(=O)C(N=Nc2cccc(C(=O)O)c2)N1c1ccccc1 (stereo unspecified),3,-111,1,13*,+
N#C/C(=C\c1ccc(F)cc1)c1nc(-c2ccco2)cs1,3,-48,60*,?,i
Cc1cccn2c(CNCCCn3ncc4ccccc43)c(C(=O)N3CCCCC3)nc12,0,-3,5,-2,+
COc1ccc(Cc2nc3ccc(C(=O)NCCc4cccc(C)n4)cc3o2)cc1,-5,-1,-10,nt,nt
C=CCSc1nnc2nc3c(nn12)c1cc(C)ccc1n3CC=C,-1,-66,38*,-12,i
SMILES,MT1-MMP act inh,MLLE-PAM2 inh,SKN-1 block,eIF4H FP inh,PABP polyA inh
O=C(CSc1ncnc2ccccc12)NCc1ccc2c(c1)OCO2,-8,-10,2,+,i
COC(=O)[C@]12CCCCC=C1N(CCc1ccc(OC)c(OC)c1)C(=O)[C@H](CC(=O)N1CCN(C(=O)c3ccco3)CC1)C2,5,nt,-4,nt,nt
O=C(Cn1nnc(-c2ccc(F)cc2)n1)NC(=O)NC1CCCCC1,8,-4,10,nt,nt
COc1cc(SC)ccc1C(=O)Nc1ccccc1,-1,4,30,-3,i
COc1ccc(-c2cc(CNc3nc(NC(C)C)nc4cc(-c5ccccc5)sc34)on2)cc1,-32,-6,7,nt,nt
COc1ccc(CNc2ccc(S(N)(=O)=O)cc2)cc1,-2,57*,1,1,i
Cc1ccc(S(=O)(=O)NC2=C(N3CCN(c4ccccc4F)CC3)C(=O)c3ccccc3C2=O)cc1,9,38*!,8,10,i

# Compound activity deposited in PubChem BioAssay by Sanford-Burnham Center for Chemical Genomics.
